# Laboratory results published in ChEMBL document CHEMBL4028856, “Discovery of Small Molecules Targeting the Synergy of Cardiac Transcription Factors GATA4 and NKX2-5” (J Med Chem, 2017).
# pIC50: −log10 of the molar value. The source made the active and inactive calls. No cut-off for these calls is given here.
# Target: GATA4/NKX2-5 (Mus musculus, UniProt P42582+Q08369)
# Assay: Inhibition of mouse GATA4/NKX2-5 transcriptional synergy expressed in African green monkey COS-1 cells measured after 30 hrs by dual luciferase reporter gene assay
# Format: cell-based
# Conditions: not given
# How it was run: (§1)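 COS-1 cells co-transfected (Fugene 6, DNA:reagent 1:3) with p3xNKE-luc, Renilla pRL-TKd238 control, and pMT2-GATA4, pMT2-NKX2-5, both, or empty pMT2; DNA balanced with pMT2. Compounds added 6 h post-transfection in 0.1% DMSO, medium renewed at 24 h, lysis at 30 h. Dual-luciferase read-out, firefly/Renilla normalized to vehicle; duplicate wells.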
# Sequence of GATA4/NKX2-5 (Q08369 whole entry): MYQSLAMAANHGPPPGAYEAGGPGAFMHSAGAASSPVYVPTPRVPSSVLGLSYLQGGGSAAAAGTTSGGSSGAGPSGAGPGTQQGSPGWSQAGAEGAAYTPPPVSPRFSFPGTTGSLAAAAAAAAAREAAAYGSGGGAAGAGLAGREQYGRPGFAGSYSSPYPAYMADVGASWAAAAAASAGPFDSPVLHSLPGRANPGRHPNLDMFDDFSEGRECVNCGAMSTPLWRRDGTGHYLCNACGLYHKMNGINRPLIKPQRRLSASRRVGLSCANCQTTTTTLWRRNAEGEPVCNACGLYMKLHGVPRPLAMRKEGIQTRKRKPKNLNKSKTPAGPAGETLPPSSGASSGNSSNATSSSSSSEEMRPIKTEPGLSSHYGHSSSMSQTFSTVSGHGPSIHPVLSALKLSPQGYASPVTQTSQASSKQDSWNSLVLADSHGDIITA
# Sequence of GATA4/NKX2-5 (P42582 whole entry): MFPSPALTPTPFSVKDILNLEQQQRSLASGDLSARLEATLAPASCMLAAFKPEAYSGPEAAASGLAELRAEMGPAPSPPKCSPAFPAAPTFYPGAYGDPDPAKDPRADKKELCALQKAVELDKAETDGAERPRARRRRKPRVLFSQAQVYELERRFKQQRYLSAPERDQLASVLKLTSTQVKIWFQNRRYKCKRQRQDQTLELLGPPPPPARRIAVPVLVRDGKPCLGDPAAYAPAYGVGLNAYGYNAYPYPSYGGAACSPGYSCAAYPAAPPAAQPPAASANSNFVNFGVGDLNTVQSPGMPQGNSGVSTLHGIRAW
row,SMILES,pIC50
1,CC(C)CNC(=O)c1ccc(NC(=O)c2cccs2)cc1,< 4.30
2,CCN(CC)S(=O)(=O)c1cc(NC(=O)c2c(-c3ccccc3)noc2C)ccc1C,< 4.30
3,CCC(CC)C(=O)Nc1ccc(C(=O)NCC(C)C)cc1,< 4.30
4,Cc1cccc(/C=N/n2c(S)nnc2-c2ccccc2)c1,< 4.30
5,O=c1cc(-c2ccc(O)cc2)oc2cc(O)cc(O)c12 [APIGENIN],4.62
6,O=C(O)/C(=C/c1ccccc1)c1c(F)c(F)c(F)c(F)c1F,4.30
7,CC(C)COC(=O)c1ccc(NC(=O)CCC(=O)O)cc1,4.43
8,CCCOc1ccc(NC(=O)c2c(-c3ccccc3)noc2C)cc1,< 4.30
9,CCN(CC)S(=O)(=O)c1cccc(NC(=O)c2c(-c3ccccc3)noc2C)c1,< 4.30
10,Cc1onc(-c2ccccc2)c1C(=O)Nc1ccc(Oc2ccccc2)cc1,< 4.30
11,c1ccc(-c2nonc2-c2ccccc2)cc1,4.30
12,CC(C)COC(=O)c1ccc(NC(=O)COc2ccccc2Cl)cc1,< 4.30
13,CCN(CC)c1ccc(/C=N/n2c(S)nnc2-c2ccccc2)c(OC)c1,< 4.30
14,Cc1nc(-c2ccc(NC(=O)c3c(-c4ccccc4)noc3C)cc2)cs1,< 4.30
15,CCOc1ccc(/C=N/n2c(SC)nnc2-c2ccccc2)cc1OCC,4.52
16,Fc1cccc(/C=N/n2c(S)nnc2-c2ccccc2)c1,< 4.30
17,CCNc1ccc(NC(=O)c2c(-c3ccccc3)noc2CO)cc1,< 4.30
18,COc1cccc(/C=N/n2c(S)nnc2-c2ccccc2)c1,< 4.30
19,COc1cccc(/C=N/n2c(SC)nnc2-c2ccccc2)c1OC,< 4.30
20,CC(C)c1ccc(/C=N/n2c(S)nnc2-c2cccnc2)cc1,< 4.30
21,Cc1onc(-c2ccccc2)c1C(=O)Nc1ccc(S(=O)(=O)N2CCOCC2)cc1,< 4.30

row,SMILES,pIC50
1,Sc1nnc(-c2ccccc2)n1/N=C/c1ccc(OC2CCCC2)cc1,4.43
2,COc1cccc(C(=O)Nc2ccc(C(=O)NCC(C)C)cc2)c1,< 4.30
3,CCCC(=O)Nc1ccc(C(=O)NCC(C)C)cc1,< 4.30
4,O=c1cc(-c2ccc(O)c(O)c2)oc2cc(O)cc(O)c12 [LUTEOLIN],4.66
5,CC(C)CNC(=O)c1ccc(NC(=O)C(F)(F)F)cc1,4.38
6,CC(C)CNC(=O)c1ccc(NC(=O)C2CCCO2)cc1 (configuration not stated),< 4.30
7,CCCOC(=O)c1ccc(NC(=O)c2c(-c3ccccc3)noc2C)cc1,< 4.30
8,Cc1onc(-c2ccccc2)c1C(=O)Nc1ccc(C#N)c(Cl)c1,4.80
9,Cc1onc(-c2ccccc2)c1C(=O)Nc1ccc(N2CCCCC2)cc1,< 4.30
10,Cc1onc(-c2ccccc2)c1C(=O)Nc1ccc(N2CCOCC2)cc1,< 4.30
11,CCC(C)c1ccc(NC(=O)c2c(-c3ccccc3)noc2C)cc1 (configuration not stated),4.49
12,Cc1ccc(C(=O)Nc2ccc(C(=O)OCC(C)C)cc2)cc1C,< 4.30
13,Cc1onc(-c2ccccc2)c1C(=O)Nc1ccc(Sc2nccn2C)cc1,< 4.30
14,CC(C)CNC(=O)c1ccc(NC(=O)C2CCCCC2)cc1,< 4.30
15,Cc1onc(-c2ccccc2)c1C(=O)Nc1ccc(S(=O)(=O)Nc2ncccn2)cc1,4.55
16,Cc1onc(-c2ccccc2)c1C(=O)Nc1cccc(S(=O)(=O)N2CCCC2)c1,4.48
17,CC(C)CNC(=O)c1ccc(NC(=O)c2ccccc2)cc1,< 4.30
18,CCCCOc1ccc(/C=N/n2c(S)nnc2CC)cc1,< 4.30
19,CC(C)(C)c1ccc(/C=N/n2c(S)nnc2-c2cccnc2)cc1,4.52
20,Cc1onc(-c2ccccc2)c1C(=O)Nc1ccc(-n2cnnn2)cc1,< 4.30
21,Cc1onc(-c2ccccc2Cl)c1C(=O)Nc1ccc(N2CCOCC2)cc1,4.42

# The remaining lines, values ahead:
row,pIC50,SMILES
1,4.70,Cc1onc(-c2ccccc2)c1C(=O)Nc1ccc(-c2nnc3n2CCCCC3)cc1
2,4.72,CCN(CC)c1ccc(/C=N/n2c(S)nnc2-c2ccc(OC)cc2)cc1
3,4.66,Cc1onc(-c2ccccc2Cl)c1C(=O)Nc1ccc(C(C)(C)C)cc1
4,4.70,CCC(C)c1ccc(NC(=O)c2c(-c3ccccc3Cl)noc2C)cc1 (configuration not stated)
5,4.64,Cc1onc(-c2ccccc2)c1C(=O)Nc1ccc2c(c1)OC1(CCCC1)O2
6,5.10,CCN1C(=O)S/C(=C\c2ccc(N3CCCC3)c(F)c2)C1=O
7,4.68,CCc1ccc(/C=C2\SC(=O)NC2=O)cc1
8,4.62,COc1ccc(/C=N/n2c(SC)nnc2-c2ccccc2)cc1C
9,4.59,CCOc1ccc(/C=C2\SC(=O)N(CC)C2=O)cc1OCC
10,4.70,Cc1onc(-c2ccccc2)c1C(=O)Nc1ccc(C(=O)OC(C)C)cc1
11,4.89,Sc1nnc(-c2ccccc2)n1/N=C/c1cccc(Oc2ccccc2)c1
12,5.30,CCOc1ccc(/C=C2\SC(=O)N(CC)C2=O)cc1
13,4.77,Cc1onc(-c2ccccc2)c1C(=O)Nc1ccc2c(c1)CCC2
14,4.70,CCOc1ccc(NC(=O)c2c(-c3ccccc3)noc2C)cc1
15,4.96,COc1ccc(/C=N/n2c(S)nnc2-c2ccccc2)cc1C
16,4.74,Cc1onc(-c2ccccc2)c1C(=O)Nc1ccc(C(C)(C)C)cc1
17,5.10,COc1cccc(/C=N/n2c(S)nnc2-c2ccccc2)c1OC

row,pIC50,SMILES
1,4.64,CC(C)CNC(=O)c1ccc(NC(=O)C2CC2)cc1
2,5.00,COc1ccc(/C=N/n2c(S)nnc2C2CCCCC2)cc1OCc1ccccc1
3,4.70,C=CCc1cccc(/C=N/n2c(S)nnc2-c2ccccc2)c1O
4,5.22,CCN(CC)c1ccc(/C=N/n2c(S)nnc2C2CCCCC2)cc1
5,5.10,CCOc1ccccc1/C=N/n1c(S)nnc1-c1ccccc1
6,4.96,Cc1onc(-c2ccccc2)c1C(=O)Nc1ccc(OC(F)(F)F)cc1
7,5.15,CCOc1ccc(/C=N/n2c(S)nnc2C2CCCCC2)cc1
8,4.70,Cc1onc(-c2ccccc2)c1C(=O)Nc1cccc(S(=O)(=O)NCc2ccco2)c1
9,4.70,Cc1onc(-c2ccccc2)c1C(=O)Nc1cccc(C(=O)NC2CC2)c1
10,4.70,O=C1NC(=O)/C(=C/c2cccc([N+](=O)[O-])c2)S1
11,4.55,Cc1onc(-c2ccccc2)c1C(=O)Nc1cccc(S(=O)(=O)NC2=NC=CC2)c1
12,4.89,Cc1onc(-c2ccccc2)c1C(=O)Nc1ccc(OC(C)C)cc1
13,5.15,CN(C)c1ccc(/C=N/n2c(S)nnc2-c2ccncc2)cc1
14,5.15,CC(C)(C)c1ccc(/C=N/n2c(S)nnc2-c2ccncc2)cc1
15,5.00,CC(C)CCN1C(=O)S/C(=C\c2ccc(N(C)C)cc2)C1=O
16,5.05,CC(C)COC(=O)c1ccc(NC(=O)c2cccs2)cc1
17,4.80,Cc1onc(-c2ccccc2)c1C(=O)Nc1ccc(C(C)C)cc1

# Target: T1, GATA4/NKX2-5 (Mus musculus) (UniProt Q08369+P42582)
# Assay: Activation of mouse GATA4/NKX2-5 transcriptional synergy expressed in African green monkey COS-1 cells measured after 30 hrs by dual luciferase reporter gene assay
# Format: cell-based
# Conditions: not given
# How it was run: as §1
row,Ka [µM],SMILES
1,7,Cc1onc(-c2ccccc2)c1C(=O)N(C1=NC(C)CS1)c1ccc(Cl)cc1 (configuration not stated)

# Test system: not listed separately
# Assay: Induction of necrosis in endothelin-1 induced neonatal rat ventricular cardiomyocytes assessed as release of adenylate kinase at 50 uM measured after 24 hrs by bioluminescence assay
# Format: cell-based
# Conditions: cardiac muscle cell
# How it was run: (§2)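 Neonatal rat cardiomyocytes treated 24 h at 50 μM; adenylate kinase released into medium measured by ToxiLight bioluminescence on a luminometer; relative to vehicle, mean ± SD, n = 3.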
row,SMILES,Activity
1,Cc1onc(-c2ccccc2)c1C(=O)N(C1=NC(C)CS1)c1ccc(Cl)cc1 (configuration not stated),Non-Toxic

# Test system: not listed separately
# Assay: Induction of apoptosis in endothelin-1 induced neonatal rat ventricular cardiomyocytes at 50 uM measured after 24 hrs by TUNEL assay
# Format: cell-based
# Conditions: cardiac muscle cell
# How it was run: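 Neonatal rat cardiomyocytes on 8-well chamber slides treated 24 h at 50 μM; apoptotic cells detected by TUNEL with peroxidase in situ kit.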
row,SMILES,Activity
1,Cc1onc(-c2ccccc2)c1C(=O)N(C1=NC(C)CS1)c1ccc(Cl)cc1 (configuration not stated),Non-Toxic

# Target: T1, GATA4/NKX2-5 (Mus musculus)
# Assay: Activation of mouse GATA4/NKX2-5 transcriptional synergy expressed in African green monkey COS-1 cells at 10 uM measured after 30 hrs by dual luciferase reporter gene assay
# Format: cell-based
# Conditions: not given
# How it was run: as §1
row,Activity,SMILES
1,Active,Cc1onc(-c2ccccc2)c1C(=O)N(C1=NC(C)CS1)c1ccc(Cl)cc1 (configuration not stated)

# Test system: not listed separately
# Assay: Induction of aggregation of compounds at 100 uM by nephalometric method
# Conditions: not given
row,SMILES,Activity
1,Cc1onc(-c2ccccc2)c1C(=O)N(C1=NC(C)CS1)c1ccc(Cl)cc1 (configuration not stated),Active

# Test system: not listed separately
# Assay: Induction of aggregation of compound at 30 uM by nephalometric method
# Conditions: not given
row,SMILES,Activity
1,Cc1onc(-c2ccccc2)c1C(=O)N(C1=NC(C)CS1)c1ccc(Cl)cc1 (configuration not stated),Active

# Target: T1, GATA4/NKX2-5 (Mus musculus)
# Assay: Inhibition of mouse GATA4/NKX2-5 transcriptional synergy expressed in African green monkey COS-1 cells at 20 uM measured after 30 hrs by dual luciferase reporter gene assay
# Format: cell-based
# Conditions: 5 uM, in the assay text read “5 uM” for “20 uM”
# How it was run: as §1
row,inhibition,SMILES
1,Active,CCOc1ccc(/C=C2\SC(=O)N(CC)C2=O)cc1

# Target: T2, GATA4/NKX2-5 (Rattus norvegicus) (UniProt P46152+O35767)
# Assay: Inhibition of GATA4/NKX2-5 interaction in neonatal rat ventricular cardiomyocytes assessed as decrease in endothelin-1 induced mRNA level of ANP at 20 uM preincubated for 1 hr followed by endothelin-1 addition measured after 23 hrs by real-time PCR analysis
# Conditions: not given
# How it was run: (§3)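 Neonatal rat ventricular myocytes (2–4-day-old Sprague-Dawley or Wistar), preplated, seeded on 6-well plates, moved to complete serum-free medium next day and cultured 24 h. Compounds (10–100 μM) added 1 h before 100 nM endothelin-1 or none; ANP and BNP mRNA quantified by RT-PCR at 24 h, normalized to 18S RNA, relative to vehicle; mean ± SD, n = 3–6.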
row,inhibition,SMILES
1,Active,Cc1onc(-c2ccccc2)c1C(=O)Nc1ccc(OC(F)(F)F)cc1
2,Active,Cc1onc(-c2ccccc2)c1C(=O)Nc1ccc(OC(C)C)cc1
3,Active,CC(C)COC(=O)c1ccc(NC(=O)c2cccs2)cc1

row,SMILES,inhibition
1,Cc1onc(-c2ccccc2)c1C(=O)Nc1ccc(C#N)c(Cl)c1,Active

# Target: T2, GATA4/NKX2-5 (Rattus norvegicus)
# Assay: Inhibition of GATA4/NKX2-5 interaction in neonatal rat ventricular cardiomyocytes assessed as decrease in endothelin-1 induced mRNA level of BNP at 20 uM preincubated for 1 hr followed by endothelin-1 addition measured after 23 hrs by real-time PCR analysis
# Conditions: not given
# How it was run: as §3
row,inhibition,SMILES
1,Active,Cc1onc(-c2ccccc2)c1C(=O)Nc1ccc(OC(F)(F)F)cc1

# Target: T2, GATA4/NKX2-5 (Rattus norvegicus)
# Assay: Activation of GATA4/NKX2-5 interaction in neonatal rat ventricular cardiomyocytes assessed as increase in basal mRNA level of ANP at 20 uM after 24 hrs by real-time PCR analysis relative to control
# Conditions: not given
# How it was run: as §3
row,fold change (FC),SMILES
1,4.6,Cc1onc(-c2ccccc2)c1C(=O)N(C1=NC(C)CS1)c1ccc(Cl)cc1 (configuration not stated)

# Target: T2, GATA4/NKX2-5 (Rattus norvegicus)
# Assay: Activation of GATA4/NKX2-5 interaction in neonatal rat ventricular cardiomyocytes assessed as increase in basal mRNA level of BNP at 20 uM after 24 hrs by real-time PCR analysis relative to control
# Conditions: not given
# How it was run: as §3
row,fold change (FC),SMILES
1,6.4,Cc1onc(-c2ccccc2)c1C(=O)N(C1=NC(C)CS1)c1ccc(Cl)cc1 (configuration not stated)

# Target: T2, GATA4/NKX2-5 (Rattus norvegicus)
# Assay: Activation of GATA4/NKX2-5 interaction in neonatal rat ventricular cardiomyocytes assessed as increase in endothelin-1 induced mRNA level of BNP at 20 uM preincubated for 1 hr followed by endothelin-1 addition measured after 23 hrs by real-time PCR analysis relative to control
# Conditions: not given
# How it was run: as §3
row,fold change (FC),SMILES
1,2.1,Cc1onc(-c2ccccc2)c1C(=O)N(C1=NC(C)CS1)c1ccc(Cl)cc1 (configuration not stated)

# Test system: not listed separately
# Assay: Induction of necrosis in neonatal rat ventricular cardiomyocytes assessed as release of adenylate kinase at 50 uM measured after 24 hrs by bioluminescence assay
# Format: cell-based
# Conditions: cardiac muscle cell
# How it was run: as §2
row,SMILES,Activity
1,Cc1onc(-c2ccccc2)c1C(=O)N(C1=NC(C)CS1)c1ccc(Cl)cc1 (configuration not stated),Non-Toxic
